Source: ChEMBL document CHEMBL3352530, “Nitrogen-containing dihydro-β-agarofuran derivatives from Tripterygium wilfordii” (J Nat Prod, 2014)
pIC50: −log10 of the molar value.

Experiments:
PBMC [1] = test: Cytotoxicity against human PBMC after 96 hrs by flow cytometry; assay type: cell-based
Summary of the method: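 PBMCs isolated from healthy donors by Lymphoprep density-gradient centrifugation and resuspended in complete medium. Cells at 10⁶ cells/mL incubated without stimulation for 96 h with different concentrations of compound or vehicle alone. Cell survival read by flow cytometry.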

PBMC [2] = test: Immunosuppressive activity in anti-CD3/anti-CD28-induced human PBMC after 96 hrs by flow cytometry; assay type: functional, cell-based
Summary of the method: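 Healthy-donor PBMCs isolated by Lymphoprep density-gradient centrifugation, held in complete medium at 10⁶ cells/mL. Stimulated with plate-bound anti-CD3 (2 μg/mL) plus soluble anti-CD28 (1 μg/mL) monoclonal antibodies. Incubated 96 h with varying compound concentrations in DMSO (less than 0.025%) or vehicle alone. Proliferation measured by flow cytometry.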

Row | SMILES | pIC50 (PBMC [1]) | pIC50 (PBMC [2])
1 | CC(=O)OC[C@]12[C@H](OC(C)=O)[C@H](OC(C)=O)[C@@H]3[C@@H](O)[C@@]14O[C@@]3(C)COC(=O)c1cccnc1[C@@H](C)[C@H](C)C(=O)O[C@@H]([C@H](OC(=O)c1ccccc1)[C@@H]2OC(C)=O)[C@]4(C)O | 4.25 | 4.48
2 | CC(=O)O[C@@H]1[C@@H]2[C@@H](OC(C)=O)[C@@]34O[C@@]2(C)COC(=O)c2cccnc2CC[C@](C)(OC(=O)c2ccoc2)C(=O)O[C@@H]([C@H](O)[C@H](O)[C@@]3(CO)[C@@H]1O)[C@]4(C)O | < 4.00 | 5.06
3 | CC(=O)OC[C@]12[C@H](OC(C)=O)[C@H](OC(C)=O)[C@@H]3[C@@H](OC(C)=O)[C@@]14O[C@@]3(C)COC(=O)c1cccnc1CC[C@](C)(OC(=O)c1ccoc1)C(=O)O[C@@H]([C@H](OC(=O)c1ccoc1)[C@@H]2OC(C)=O)[C@]4(C)O | 4.58 | 5.31
4 | CC1(C)O[C@]23[C@H](OC(=O)c4cccnc4)[C@H]1C[C@@H](OC(=O)/C=C\c1ccccc1)[C@]2(CO)[C@@H](OC(=O)c1ccccc1)CC[C@]3(C)O | 4.24 | 4.61
5 | CC(=O)OC[C@]12[C@H](OC(C)=O)[C@H](OC(C)=O)[C@@H]3[C@@H](OC(C)=O)[C@@]14O[C@@]3(C)COC(=O)c1cccnc1CCC(C)(O)C(=O)O[C@@H]([C@H](OC(C)=O)[C@@H]2OC(C)=O)[C@]4(C)O (some centres not stated) [ALATUSININE] | 4.12 | 4.34
6 | COc1c(C)c2c(c(O)c1C/C=C(\C)CCC(=O)O)C(=O)OC2 [MYCOPHENOLIC ACID] | < 4.00 | 6.74
